Data as given in ChEMBL document CHEMBL4706570, “Structure-activity relationship studies and bioactivity evaluation of 1,2,3-triazole containing analogues as a selective sphingosine kinase-2 inhibitors” (Eur J Med Chem, 2020).
pIC50, pKi: −log10 of the molar value. The source made the active and inactive calls. No cut-off for these calls is given here.

What was measured:
[1] = molecular target: T1, Sphingosine kinase 2 (Homo sapiens) (UniProt Q9NRA0); experiment: Inhibition of recombinant human N-terminal His-tagged SphK2 (2 to 654 residues) expressed in baculovirus infected Sf21 cells at 125 uM using d-erythro-sphingosine as substrate incubated for 1 hr by ADP-Glo assay relative to control
T1 sequence (whole entry): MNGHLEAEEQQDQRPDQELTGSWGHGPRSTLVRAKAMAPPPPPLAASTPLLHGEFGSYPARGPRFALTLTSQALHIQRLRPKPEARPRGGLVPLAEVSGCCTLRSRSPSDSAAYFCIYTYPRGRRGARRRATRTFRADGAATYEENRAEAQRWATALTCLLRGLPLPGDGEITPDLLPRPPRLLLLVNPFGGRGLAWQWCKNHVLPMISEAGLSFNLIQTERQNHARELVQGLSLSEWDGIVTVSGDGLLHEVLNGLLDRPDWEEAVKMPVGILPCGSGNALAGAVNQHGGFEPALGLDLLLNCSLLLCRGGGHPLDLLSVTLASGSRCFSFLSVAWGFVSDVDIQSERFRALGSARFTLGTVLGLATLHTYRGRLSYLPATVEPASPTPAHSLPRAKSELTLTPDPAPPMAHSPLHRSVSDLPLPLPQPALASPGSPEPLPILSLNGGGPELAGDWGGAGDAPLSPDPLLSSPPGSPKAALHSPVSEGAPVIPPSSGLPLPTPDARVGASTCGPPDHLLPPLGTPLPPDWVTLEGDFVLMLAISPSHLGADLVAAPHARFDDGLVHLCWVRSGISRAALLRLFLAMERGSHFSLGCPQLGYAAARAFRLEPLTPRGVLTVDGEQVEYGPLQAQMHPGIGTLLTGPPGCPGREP

U-251 = experiment: Cytotoxicity against human U-251MG cells assessed as reduction in cell viability at 125 uM incubated for 24 hrs by Hoechst 33258 and PI staining based imaging analysis; format: functional
In short: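 U-251 MG glioblastoma cells grown in RPMI-1640 with 10% FBS, 1 mM sodium pyruvate and 1x Pen-Strep at 37 °C, 5% CO2. Seeded at 3000 cells/well, left about 16 h, then medium replaced with fresh medium containing 125 µM compound for 24 h. Stained with Hoechst 33258 for total cells and propidium iodide for apoptotic cells. Triplicate, S.E. reported.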

Sphingosine kinase 2 [2] = molecular target: T2, Sphingosine kinase 2 (Homo sapiens, UniProt Q9NRA0); experiment: Inhibition of recombinant human N-terminal His-tagged SphK2 (2 to 654 residues) expressed in baculovirus infected Sf21 cells using d-erythro-sphingosine as substrate incubated for 1 hr by ADP-Glo assay
T2 sequence (Q9NRA0 whole entry): T1 sequence (whole entry)

Sphingosine kinase 1 = Sphingosine kinase 1 (Homo sapiens, UniProt Q9NYA1); experiment: Inhibition of recombinant human Flag-tagged SphK1 transfected in HEK293 cells using d-erythro-sphingosine as substrate by [gamma32P]-ATP based assay
Sphingosine kinase 2 [3] = molecular target: T2, Sphingosine kinase 2; experiment: Inhibition of recombinant human Flag-tagged SphK2 transfected in HEK293 cells using d-erythro-sphingosine as substrate by [gamma32P]-ATP based assay

Chain of Sphingosine kinase 1 (Q9NYA1 whole entry): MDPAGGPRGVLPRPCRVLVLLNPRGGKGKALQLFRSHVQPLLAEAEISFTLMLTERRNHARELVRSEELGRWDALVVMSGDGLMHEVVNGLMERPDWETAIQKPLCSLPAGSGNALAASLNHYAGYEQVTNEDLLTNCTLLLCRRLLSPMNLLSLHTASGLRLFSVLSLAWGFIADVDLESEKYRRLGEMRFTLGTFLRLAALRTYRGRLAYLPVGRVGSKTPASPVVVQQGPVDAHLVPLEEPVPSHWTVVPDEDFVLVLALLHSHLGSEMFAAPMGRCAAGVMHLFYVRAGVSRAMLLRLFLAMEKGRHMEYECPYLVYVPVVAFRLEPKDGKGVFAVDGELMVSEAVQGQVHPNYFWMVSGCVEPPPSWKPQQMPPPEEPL

Compound | inhibition [1] | inhibition (U-251) | pIC50 (Sphingosine kinase 2 [2]) | further results
N=C(N)N1CCC[C@H]1Cc1nc(-c2ccc(Cn3cc(-c4ccccc4)nn3)cc2)no1 | > 50% | Active |  | 
Cn1cc(-c2cn(Cc3ccc(-c4noc(C[C@@H]5CCCN5C(=N)N)n4)cc3)nn2)cn1 | > 50% |  |  | 
N=C(N)N1CCC[C@H]1c1nc(-c2ccc(Cn3cc(-c4ccc(F)cc4)nn3)cc2)no1 | > 50% |  | 6.41 | 
N=C(N)C1(c2nc(-c3ccc(Cn4cc(C5CC5)nn4)cc3)no2)CC1 | > 50% |  |  | 
N=C(N)N1CCC[C@H]1Cc1nc(-c2ccc(Cn3cc(-c4ccccn4)nn3)cc2)no1 | > 50% |  |  | 
CCCCc1cn(Cc2ccc(-c3noc([C@@H]4CCCN4C(=N)N)n3)cc2)nn1 | > 50% |  | 6.60 | 
N=C(N)N1CCC[C@H]1c1nc(-c2ccc(Cn3cc(-c4cccs4)nn3)cc2)no1 | > 50% |  | 6.16 | 
N=C(N)N1CCC[C@H]1c1nc(-c2ccc(Cn3cc(-c4ccc(C(F)(F)F)cc4)nn3)cc2)no1 | > 50% | Active | 6.44 | 
N=C(N)N1CCC[C@H]1c1nc(-c2ccc(Cn3cc(-c4ccccc4)nn3)cc2)no1 | > 50% |  |  | 
N=C(N)C1(c2nc(-c3ccc(Cn4cc(-c5ccccc5)nn4)cc3)no2)CC1 | > 50% | Active |  | 
N=C(N)N1CCC[C@H]1Cc1nc(-c2ccc(Nc3nc(-c4cccc(C(F)(F)F)c4)cs3)cc2)no1 | > 50% |  | 6.55 | 
N=C(N)N1CCC[C@H]1Cc1nc(-c2ccc(Cn3cc(-c4ccc(C(F)(F)F)cc4)nn3)cc2)no1 |  | Active |  | 
N=C(N)N1CCC[C@H]1c1nc(-c2ccc(Cn3cc(-c4ccccn4)nn3)cc2)no1 | > 50% |  |  | 
Cc1ccc(S(=O)(=O)Nc2cccc(/C=N/c3ccccc3NS(=O)(=O)c3ccc(C)cc3)c2)cc1 |  |  |  | pKi (Sphingosine kinase 1): 4.57; pKi (Sphingosine kinase 2 [3]): 5.16
O=C(NCc1ccncc1)C12CC3CC(C1)CC(c1ccc(Cl)cc1)(C3)C2 [ABC-294640] |  |  |  | inhibition at 125 µM (U-251): 50%
Cn1cc(-c2cn(Cc3ccc(-c4noc(C5(C(=N)N)CC5)n4)cc3)nn2)cn1 | > 50% | Active |  | 
COc1ccc(-c2cn(Cc3ccc(-c4noc([C@@H]5CCCN5C(=N)N)n4)cc3)nn2)cc1 | > 50% | Active | 6.58 | 
COc1ccc(-c2cn(Cc3ccc(-c4noc(C[C@@H]5CCCN5C(=N)N)n4)cc3)nn2)cc1 | > 50% | Active |  | 
N=C(N)N1CCC[C@H]1c1nc(-c2ccc(Cn3cc(C4CC4)nn3)cc2)no1 | > 50% |  | 6.61 | 
